Series [1] is described as follows: Drug uptake in Trypanosoma brucei brucei Lister 427 bloodstream forms nucleus at 50 uM after 2 hrs by FITC/DsRed staining based fluorescence microscopic analysis. The class given is ADME. The method, boiled down: (§1)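 Parasites at 1 × 10^7 cells/mL exposed to 50 μM compound for 2 h at 37 °C, humidified 5% CO2. Washed in PBS, mixed 1:1 with 2% w/v low-melting agarose and spread under a coverslip for fluorescence microscopy.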

The subject of series [2] is Trypanosoma brucei brucei. As to the kind of experiment: Binding affinity to kinetoplast DNA in Trypanosoma brucei brucei Lister 427 bloodstream forms at 50 uM after 2 hrs by FITC/DsRed staining based fluorescence microscopic analysis. The essentials:
as §1

For series [3], the system named is Trypanosoma brucei brucei. Description: Antitrypanosomal activity against Trypanosoma brucei brucei Lister 427 bloodstream forms incubated for 48 hrs by alamar blue assay. The class given is functional, organism-based. To be noted: Lister 427, 48 h. For orientation: Alamar Blue is a resazurin reagent that responds to reducing activity.
Series [4] is described as follows: Selectivity index, ratio of IC50 for HEK293 cells to IC50 for Trypanosoma brucei brucei Lister 427 bloodstream forms. The class given is toxicity, cell-based. The note with it: human, read-out: Ratio IC50.
Series [5] deals with HEK293. As to the kind of experiment: Cytotoxicity against HEK293 cells assessed as growth inhibition after 72 hrs by alamar blue viability assay. To be noted: Homo sapiens, HEK293, 72 h. The class given is cell-based. The method, boiled down:
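HEK 293 cells kept in DMEM + 10% FBS at 37 °C, 5% CO2, harvested at 80% confluence, 2000 cells/well, equilibrated overnight. Serial compound dilutions for 72 h; puromycin positive control, 0.4% DMSO negative. […] Two experiments, duplicate points.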

The source made the active and inactive calls. The rule behind the calls is not given here.

The IC50 is the midpoint of a concentration-inhibition curve.

`CN(C)c1ccc(/C=C/c2ccc(C(=O)Nc3cc(C(=O)Nc4cc(C(=O)NCCN5CCOCC5)n(C)c4)n(C)c3)cn2)cc1`: the Drug uptake result in series [1] is on record as “Active”. In series [2], the outcome was Active. With `COc1cccc(C(=N)Nc2cc(C(=O)Nc3cc(C(=O)Nc4nc(C(=O)NCCN5CCOCC5)c(C(C)C)s4)n(C)c3)n(C)c2)c1`, the 50% inhibitory concentration (IC50) in series [3] is above 75 µM. Turning to `CC(C)CCc1sc(NC(=O)c2cc(NC(=O)c3cc(/C=C/c4ccc([N+](=O)[O-])cc4)cn3C)cn2C)nc1C(=O)NCCN1CCOCC1`, in series [4], the selectivity ratio is above 1850. As to `Cn1cc(NC(=O)c2cc(NC(=O)c3ccc(/C=C/c4ccc5nonc5c4)cc3)cn2C)cc1C(=O)NCCN1CCOCC1`, the IC50 in series [5] is above 20 µM. In series [4], the selectivity ratio was above 1050. Consider `CC(C)CCc1sc(NC(=O)c2cc(NC(=O)c3ccc(/C=C/c4ccc5ccccc5c4)cc3)cn2C)nc1C(=O)NCCN1CCOCC1`, for which the IC50 in series [5] was above 20 µM. In addition, the selectivity ratio in series [4] was above 500. For `Cn1cc(NC(=O)c2cc(NC(=O)c3ccc(/C=C/c4ccc5nsnc5c4)cc3)cn2C)cc1C(=O)NCCN1CCOCC1`, in that order: above 20 µM and above 2740. `Cn1cc(NC(=O)c2cc(NC(=O)c3cc(NC=O)cn3C)cn2C)cc1C(=O)NCCN1CCOCC1` returned an IC50 in series [3] of 48 µM. Regarding `Cn1cc(NC(=O)c2cc(NC(=O)c3cc(NC(=O)c4cc5ccccc5cn4)cn3C)cn2C)cc1C(=O)NCCCN1CCOCC1`, in series [5], the IC50 is above 20 µM. In addition, the selectivity ratio in series [4] was above 2940.

These data come from ChEMBL document CHEMBL3797056, “An evaluation of Minor Groove Binders as anti-Trypanosoma brucei brucei therapeutics” (Eur J Med Chem, 2016).
